Data taken from article PMC3873039 (Anti-Cancer Agents in Medicinal Chemistry, 2013).
pEC50, pIC50: −log10 of the molar value.

Experiments:
non-tumor cells (CD34+) [1] = experiment: Hoechst 33342 nuclear morphological analysis of apoptosis; type: cell-based; conditions: 24 h, read-out: AP50 (50% induction of apoptosis), Hoechst 33342 staining (Hoe)
How it was run: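 CD34+ cells treated 24 h across the IC25–IC50 range, then pelleted (400 g, 4 °C) and fixed in 4% paraformaldehyde/PBS. Cytospins were air-dried and stained with 10 μg/ml Hoechst 33342 for 10 min in the dark, then viewed by fluorescence microscopy. 200 cells were scored per sample as % apoptotic nuclei (shrinkage, blebbing, chromatin condensation, apoptotic bodies). AP50 = concentration giving 50% apoptosis.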

K562 [2] = experiment: Hoechst 33342 nuclear morphological analysis of apoptosis; type: cell-based; conditions: Homo sapiens, K562, 24 h, read-out: AP50 (50% induction of apoptosis), Hoechst 33342 staining (Hoe)
How it was run: (§1)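 Seeded at 0.5 x 10⁶ cells/well in 12-well plates and treated 24 h. Cells were pelleted (400 g, 5 min, 4 °C), washed in PBS, fixed in 4% paraformaldehyde, cytospun, air-dried, then stained with 10 μg/ml Hoechst 33342 for 10 min in the dark. Fluorescence microscopy: 200 cells counted, scored by condensed/intense nuclei, shrinkage, blebbing and apoptotic bodies. % apoptotic nuclei calculated. AP50 = concentration giving 50% apoptotic cells.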

CCRF-CEM [3] = experiment: NucView caspase 3 activity assay by flow cytometry; type: cell-based, human; conditions: 24 h
How it was run: (§2)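 Seeded at 0.5 x 10⁶ cells/well and treated 24 h, with series of 0–50 or 0–250 µM depending on compound. Normalized to vehicle (0% apoptosis). Mean ± STD, three independent experiments in triplicate. One-way ANOVA/Tukey, p<0.05. AP50 = concentration giving 50% apoptotic cells.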

JURKAT [4] = experiment: NucView caspase 3 activity assay by flow cytometry; type: cell-based, human; conditions: 24 h
How it was run: as §2

HL60 [5] = experiment: NucView caspase 3 activity assay by flow cytometry; type: cell-based, human
How it was run: as §2

THP-1 [6] = experiment: NucView caspase 3 activity assay by flow cytometry; type: cell-based, human
How it was run: as §2

non-tumor cells (CD34+) [7] = experiment: NucView caspase 3 activity assay by flow cytometry; type: cell-based; conditions: 24 h
[8] = test system: non-tumor progenitor cells (CD34+); experiment: Cell cycle analysis, propidium iodide flow cytometry; type: cell-based; conditions: 24 h, within the IC50 ranges used to treat the leukemic cell lines
MOLT-3 = experiment: CellTiter-Glo luminescent cell viability assay; type: cell-based, human; conditions: MOLT-3, 24 h, doses 0, 2, 10, 50, 250, 500 µM, p<0.05
How it was run: (§3)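 Cells grown in RPMI 1640 with 10% FBS, 1.5 mM L-glutamine and penicillin/streptomycin at 37 °C, 5% CO2. Seeded at 2.5 x 10³ cells/well and exposed 24 h to ethanol-dissolved test compound (0, 2, 10, 50, 250, 500 µM) with 0.1% ethanol vehicle. ATP luminescence normalized to vehicle (100%). IC50 taken from linear regression. Lowest significant dose set by one-way ANOVA/Tukey, p<0.05. Triplicates, three independent experiments.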

CCRF-CEM [9] = experiment: Cell cycle analysis, propidium iodide flow cytometry; type: cell-based, human; conditions: IC50 dose, 24 h, vehicle control G0/G1 = 41.9%
How it was run: (§4)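 Seeded at 0.5 x 10^6 cells per well in 12-well plates and treated 24 h at the IC50 concentration of each test compound from CellTiter-Glo. Cells were pelleted (400 g, 5 min), PBS-washed and fixed in 80% ethanol overnight at -20 °C. Staining used 50 µg/mL PI plus RNase overnight at 4 °C.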

HL60 [10] = experiment: Hoechst 33342 nuclear morphological analysis of apoptosis; type: cell-based; conditions: Homo sapiens, HL-60, 24 h, read-out: AP50 (50% induction of apoptosis), Hoechst 33342 staining (Hoe)
How it was run: as §1

K562 [11] = experiment: NucView caspase 3 activity assay by flow cytometry; type: cell-based, human
How it was run: as §2

[12] = test system: non-tumor cord blood (CD34+) cells; experiment: CellTiter-Glo luminescent cell viability assay; type: cell-based; conditions: 24 h
How it was run: as §3

K562 [13] = experiment: Cell cycle analysis, propidium iodide flow cytometry; type: cell-based, human; conditions: K562, IC50 dose, 24 h; vehicle control G0/G1 = 53.7%
How it was run: as §4

CCRF-CEM [14] = experiment: CellTiter-Glo luminescent cell viability assay; type: cell-based, human; conditions: 24 h, doses 0, 2, 10, 50, 250, 500 µM, p<0.05
How it was run: as §3

U937 [15] = experiment: Cell cycle analysis, propidium iodide flow cytometry; type: cell-based, human; conditions: U937, IC50 dose, 24 h; vehicle control G0/G1 = 44.03%
How it was run: as §4

U937 [16] = experiment: NucView caspase 3 activity assay by flow cytometry; type: cell-based, human
How it was run: as §2

THP-1 [17] = experiment: CellTiter-Glo luminescent cell viability assay; type: cell-based, human; conditions: THP-1, 24 h, doses 0, 2, 10, 50, 250, 500 µM, p<0.05
How it was run: as §3

JURKAT [18] = experiment: Cell cycle analysis, propidium iodide flow cytometry; type: cell-based, human; conditions: IC50 dose, 24 h, p<0.05
How it was run: as §4

THP-1 [19] = experiment: Hoechst 33342 nuclear morphological analysis of apoptosis; type: cell-based; conditions: Homo sapiens, THP-1, 24 h, read-out: AP50 (50% induction of apoptosis), Hoechst 33342 staining (Hoe)
How it was run: as §1

HL60 [20] = experiment: CellTiter-Glo luminescent cell viability assay; type: cell-based, human; conditions: HL60, 24 h, doses 0, 2, 10, 50, 250, 500 µM, p<0.05
How it was run: as §3

U937 [21] = experiment: CellTiter-Glo luminescent cell viability assay; type: cell-based, human; conditions: U937, 24 h, doses 0, 2, 10, 50, 250, 500 µM, p<0.05
How it was run: as §3

Cc1cc(O)c2c(c1)C(=O)c1cc(O)cc(O)c1C2=O [Emodin]
pEC50 (non-tumor cells (CD34+) [1]): < 3.30
pEC50 (K562 [2]): < 3.30
pEC50 (CCRF-CEM [3]; Homo sapiens, read-out: AP50 (50% induction of apoptosis), Caspase 3 activity assay (C3)): < 5.00
The lowest dose of polyphenols at which there was a significant induction of apoptosis compared to the vehicle control (CCRF-CEM [3]; caspase 3 activity, p<0.05): 10 µM
pEC50 (JURKAT [4]; Homo sapiens, Jurkat, read-out: AP50 (50% induction of apoptosis), Caspase 3 activity assay (C3)): 5.70
The lowest dose of polyphenols at which there was a significant induction of apoptosis compared to the vehicle control (JURKAT [4]; JURKAT, caspase 3 activity, p<0.05): 2 µM
The lowest dose of polyphenols at which there was a significant induction of apoptosis compared to the vehicle control (HL60 [5]; HL60, caspase 3 activity, 24 h, p<0.05): 10 µM
pEC50 (HL60 [5]; Homo sapiens, HL-60, 24 h, read-out: AP50 (50% induction of apoptosis), Caspase 3 activity assay (C3)): 5.07
pEC50 (THP-1 [6]; Homo sapiens, THP-1, 24 h, read-out: AP50 (50% induction of apoptosis), Caspase 3 activity assay (C3)): 5.11
The lowest dose of polyphenols at which there was a significant induction of apoptosis compared to the vehicle control (THP-1 [6]; THP-1, caspase 3 activity, 24 h, p<0.05): 2 µM
pEC50 (non-tumor cells (CD34+) [7]; read-out: AP50 (50% induction of apoptosis), Caspase 3 activity assay (C3)): < 5.00
The lowest dose of polyphenols at which there was a significant induction of apoptosis compared to the vehicle control (non-tumor cells (CD34+) [7]; CD34+ non-tumour control cells, caspase 3 activity, p<0.05): 10 µM
Cell cycle arrest in non-tumour control cells [8]: No Arrest <50µM
The lowest dose of polyphenols at which there was a significant inhibition of cell proliferation compared to the vehicle control (MOLT-3): 2 µM
Percentage of cells in G0/G1 phase of cell cycle (significant accumulation) (CCRF-CEM [9]): G0/G1 =50%
pEC50 (HL60 [10]): 5.22
pEC50 (K562 [11]; Homo sapiens, K562, 24 h, read-out: AP50 (50% induction of apoptosis), Caspase 3 activity assay (C3)): < 5.00
The lowest dose of polyphenols at which there was a significant induction of apoptosis compared to the vehicle control (K562 [11]; K562, caspase 3 activity, 24 h, p<0.05): 2 µM
pIC50 ([12]; read-out: IC50 (50% inhibition of cellular proliferation), CD34+ non-tumour control cells, 24 h treatment): ~3.82
The lowest dose of polyphenols at which there was a significant inhibition of cell proliferation compared to the vehicle control ([12]; CD34+ non-tumour control cells, doses 0, 2, 10, 50, 250, 500 µM, p<0.05): 50 µM
Percentage of cells in G0/G1 phase of cell cycle (significant accumulation) (K562 [13]): G0/G1 =66%
The lowest dose of polyphenols at which there was a significant inhibition of cell proliferation compared to the vehicle control (CCRF-CEM [14]): 2 µM
Percentage of cells in G0/G1 phase of cell cycle (significant accumulation) (U937 [15]): G0/G1 =60%
pEC50 (U937 [16]; Homo sapiens, U-937, 24 h, read-out: AP50 (50% induction of apoptosis), Caspase 3 activity assay (C3)): 5.40
The lowest dose of polyphenols at which there was a significant induction of apoptosis compared to the vehicle control (U937 [16]; U937, caspase 3 activity, 24 h, p<0.05): 2 µM
The lowest dose of polyphenols at which there was a significant inhibition of cell proliferation compared to the vehicle control (THP-1 [17]): 2 µM
Phase of cell cycle accumulation (JURKAT [18]): G0/G1 phase
pEC50 (THP-1 [19]): 5.00
The lowest dose of polyphenols at which there was a significant inhibition of cell proliferation compared to the vehicle control (HL60 [20]): 2 µM
The lowest dose of polyphenols at which there was a significant inhibition of cell proliferation compared to the vehicle control (U937 [21]): 2 µM
